# Experimental data: ChEMBL document CHEMBL4765301, “Discovery of novel TNNI3K inhibitor suppresses pyroptosis and apoptosis in murine myocardial infarction injury” (Eur J Med Chem, 2020)
# Activity calls are given as the source filed them. No cut-off for these calls is given here.
# How the values were obtained:
# [1] = target: Vascular endothelial growth factor receptor 1 (Homo sapiens) (UniProt P17948); experiment: Inhibition of recombinant human FLT1 (783 to end residues) assessed as residual activity at 1 uM using KKKSPGEYVNIEFG as substrate incubated for 40 mins by [gamma-33P]-ATP scintillation counting based radiometry assay relative to control
# Vascular endothelial growth factor receptor 1 (Homo sapiens), sequence (P17948 whole entry): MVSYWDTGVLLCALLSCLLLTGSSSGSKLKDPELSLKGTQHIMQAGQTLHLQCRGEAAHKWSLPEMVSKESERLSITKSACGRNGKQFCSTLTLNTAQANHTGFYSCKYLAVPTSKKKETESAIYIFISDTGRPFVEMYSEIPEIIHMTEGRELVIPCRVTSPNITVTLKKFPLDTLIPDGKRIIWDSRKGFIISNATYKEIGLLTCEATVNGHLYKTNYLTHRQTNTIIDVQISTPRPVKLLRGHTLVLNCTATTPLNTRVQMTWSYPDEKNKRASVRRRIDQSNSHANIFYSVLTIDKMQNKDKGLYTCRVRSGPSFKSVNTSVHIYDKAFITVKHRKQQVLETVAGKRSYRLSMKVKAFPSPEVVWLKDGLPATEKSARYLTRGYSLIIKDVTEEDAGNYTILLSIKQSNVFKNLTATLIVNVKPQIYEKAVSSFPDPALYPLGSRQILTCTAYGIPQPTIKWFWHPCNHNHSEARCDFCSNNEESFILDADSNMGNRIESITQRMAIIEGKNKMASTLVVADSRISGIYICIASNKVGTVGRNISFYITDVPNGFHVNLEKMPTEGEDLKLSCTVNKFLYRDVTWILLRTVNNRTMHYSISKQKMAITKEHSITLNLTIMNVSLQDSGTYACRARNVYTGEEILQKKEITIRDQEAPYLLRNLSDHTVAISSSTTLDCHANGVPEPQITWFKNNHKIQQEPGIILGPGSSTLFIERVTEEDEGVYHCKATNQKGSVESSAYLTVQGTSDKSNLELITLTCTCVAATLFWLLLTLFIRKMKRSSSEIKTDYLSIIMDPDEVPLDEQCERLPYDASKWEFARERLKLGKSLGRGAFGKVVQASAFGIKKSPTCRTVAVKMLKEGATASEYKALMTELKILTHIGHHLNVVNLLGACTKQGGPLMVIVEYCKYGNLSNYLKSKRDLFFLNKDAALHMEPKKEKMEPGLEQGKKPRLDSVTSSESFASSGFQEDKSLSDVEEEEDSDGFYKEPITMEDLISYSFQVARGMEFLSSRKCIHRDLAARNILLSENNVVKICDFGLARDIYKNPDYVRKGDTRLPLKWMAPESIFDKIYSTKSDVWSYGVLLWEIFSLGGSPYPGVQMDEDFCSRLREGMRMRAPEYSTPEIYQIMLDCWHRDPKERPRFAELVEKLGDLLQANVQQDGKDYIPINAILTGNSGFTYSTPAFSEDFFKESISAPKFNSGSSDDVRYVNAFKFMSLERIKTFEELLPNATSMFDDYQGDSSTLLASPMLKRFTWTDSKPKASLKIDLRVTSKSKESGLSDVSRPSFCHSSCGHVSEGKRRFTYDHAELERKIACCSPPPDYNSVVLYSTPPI
# [2] = system: H9c2; experiment: Inhibition of OGD-induced apoptosis in rat H9c2 cells assessed as late apoptotic cells at 0.5 uM incubated for 24 hrs by annexinV-FITC and PI staining based flow cytometry analysis (reference value: 9 %); type: functional
# [3] = system: H9c2; experiment: Inhibition of OGD-induced apoptosis in rat H9c2 cells assessed as necrotic cells at 0.5 uM incubated for 24 hrs by annexinV-FITC and PI staining based flow cytometry analysis (reference value: 2.45 %); type: functional
# [4] = system: H9c2; experiment: Inhibition of OGD-induced apoptosis in rat H9c2 cells assessed as necrotic cells at 1 uM incubated for 24 hrs by annexinV-FITC and PI staining based flow cytometry analysis (reference value: 2.45 %); type: functional
# [5] = system: H9c2; experiment: Inhibition of OGD-induced apoptosis in rat H9c2 cells assessed as reduction in cytochromeC level by Western blot analysis; type: functional, cell-based; details: dose 0.5-1 µM
# Method in brief: (§1)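 H9c2 cells under OGD were treated with saline or 0.5 or 1.0 µM inhibitor. Cells were trypsinised, washed in cold PBS, lysed in RIPA with sonication and centrifuged 30 min. Total protein was quantified and separated by SDS-PAGE, then transferred to PVDF. Blots were probed with primary and secondary antibodies and detected by ECL.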
# [6] = system: H9c2; experiment: Inhibition of JNK phosphorylation in rat H9c2 cells at 0.5 to 1 uM by Western blot analysis; type: cell-based; details: dose 0.5-1 µM; method in brief: as §1
# [7] = system: H9c2; experiment: Inhibition of OGD-induced apoptosis in rat H9c2 cells assessed as reduction in caspase1 activation at 0.5 to 1 uM by Western blot analysis; type: functional, cell-based; details: dose 0.5-1 µM; method in brief: as §1
# [8] = system: H9c2; experiment: Inhibition of OGD-induced apoptosis in rat H9c2 cells assessed as reduction in NLRP3 level at 0.5 to 1 uM by Western blot analysis; type: functional, cell-based; details: dose 0.5-1 µM; method in brief: as §1
# [9] = system: H9c2; experiment: Inhibition of OGD-induced apoptosis in rat H9c2 cells assessed as reduction in IL-1beta level at 0.5 to 1 uM by Western blot analysis; type: functional, cell-based; details: dose 0.5-1 µM; method in brief: as §1
# [10] = system: H9c2; experiment: Inhibition of OGD-induced apoptosis in rat H9c2 cells assessed as reduction in caspase1 level at 0.5 to 1 uM by immunofluorescence staining based fluorescence microscopy; type: functional, cell-based; details: dose 0.5-1 µM
# Method in brief: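 In OGD-exposed H9c2 cells treated with 0.5 or 1.0 µM inhibitor, intracellular distribution and co-localisation of caspase-1 and NLRP3 were assessed by immunofluorescence microscopy.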
# [11] = system: Mus musculus; experiment: Cardioprotective activity in C57BL/6 mouse model of myocardial infarction assessed as reduction in infarct area at 25 mg/kg, ip administered for 28 days and measured on day 28 by TTC staining based fluorescence microscopy; type: functional, organism-based; details: time 28.0 day
# Method in brief: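 Male C57BL/6 mice (5-6 weeks); MI by permanent LAD ligation under ip ketamine (100mg/kg)/xylazine (10mg/kg) with ventilation; sham group operated without LAD occlusion. Post-MI mice randomised to sham, normal saline or inhibitor groups (n=4); 25 mg/kg given ip every two days. Hearts assessed after 28 days: TTC staining (infarct yellow-white, viable red), Masson's trichrome (blue collagen) and H&E.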
# [12] = system: Mus musculus; experiment: Cardioprotective activity in C57BL/6 mouse model of myocardial infarction assessed as reduction in scar tissue at 25 mg/kg, ip administered for 28 days and measured on day 28 by masson staining based fluorescence microscopy; type: functional, organism-based; details: time 28.0 day
# Method in brief: (§2)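 MI made in male C57BL/6 mice (5-6 weeks) by permanent LAD ligation under ip ketamine (100mg/kg)/xylazine (10mg/kg), ventilated. Groups: sham, saline (NS), inhibitor 25 mg/kg ip every two days, n=4. Hearts examined after 28 days; TTC, Masson's trichrome and H&E staining of sections for infarct, collagen/scar, LV inflammatory cells and dilatation.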
# [13] = system: Mus musculus; experiment: Cardioprotective activity in C57BL/6 mouse model of myocardial infarction assessed as reduction in left ventricular inflammatory cells at 25 mg/kg, ip administered for 28 days and measured on day 28 by H and E staining based fluorescence microscopy; type: functional, organism-based; details: time 28.0 day; method in brief: as §2
# [14] = system: Mus musculus; experiment: Cardioprotective activity in C57BL/6 mouse model of myocardial infarction assessed as reduction in ventricular dilatation at 25 mg/kg, ip administered for 28 days and measured on day 28 by H and E staining based fluorescence microscopy; type: functional, organism-based; details: time 28.0 day; method in brief: as §2
# [15] = system: Mus musculus; experiment: In vivo inhibition of TNNI3K in C57BL/6 mouse at 25 mg/kg, ip administered for 28 days and measured on day 28 by immunohistochemical staining based fluorescence microscopy; type: functional, organism-based; details: time 28.0 day
# Method in brief: (§3)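 Male C57BL/6 mice (5-6 weeks) with LAD-ligation MI; sham, saline or 25 mg/kg ip every two days, n=4, 28 days. Heart sections given EDTA (pH 8.0) or citrate (pH 6.0) microwave antigen retrieval, then primary antibody 30-40 min at 37°C. Detection by HRP polymer secondary with DAB (IHC) or fluorescent secondary (IF). Positive cells were quantified.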
# [16] = system: Mus musculus; experiment: In vivo inhibition of TNNI3K in C57BL/6 mouse assessed as p38 phosphorylation at 25 mg/kg, ip administered for 28 days and measured on day 28 by immunohistochemical staining based fluorescence microscopy; type: functional, organism-based; details: time 28.0 day; method in brief: as §3
# [17] = target: T1, Serine/threonine-protein kinase TNNI3K (Rattus norvegicus) (UniProt Q7TQP6); experiment: Inhibition of TNNI3K in rat H9c2 cells assessed as reduction in p38 phosphorylation at 0.5 to 1 uM by Western blot analysis; details: dose 0.5-1 µM
# T1 sequence (whole entry): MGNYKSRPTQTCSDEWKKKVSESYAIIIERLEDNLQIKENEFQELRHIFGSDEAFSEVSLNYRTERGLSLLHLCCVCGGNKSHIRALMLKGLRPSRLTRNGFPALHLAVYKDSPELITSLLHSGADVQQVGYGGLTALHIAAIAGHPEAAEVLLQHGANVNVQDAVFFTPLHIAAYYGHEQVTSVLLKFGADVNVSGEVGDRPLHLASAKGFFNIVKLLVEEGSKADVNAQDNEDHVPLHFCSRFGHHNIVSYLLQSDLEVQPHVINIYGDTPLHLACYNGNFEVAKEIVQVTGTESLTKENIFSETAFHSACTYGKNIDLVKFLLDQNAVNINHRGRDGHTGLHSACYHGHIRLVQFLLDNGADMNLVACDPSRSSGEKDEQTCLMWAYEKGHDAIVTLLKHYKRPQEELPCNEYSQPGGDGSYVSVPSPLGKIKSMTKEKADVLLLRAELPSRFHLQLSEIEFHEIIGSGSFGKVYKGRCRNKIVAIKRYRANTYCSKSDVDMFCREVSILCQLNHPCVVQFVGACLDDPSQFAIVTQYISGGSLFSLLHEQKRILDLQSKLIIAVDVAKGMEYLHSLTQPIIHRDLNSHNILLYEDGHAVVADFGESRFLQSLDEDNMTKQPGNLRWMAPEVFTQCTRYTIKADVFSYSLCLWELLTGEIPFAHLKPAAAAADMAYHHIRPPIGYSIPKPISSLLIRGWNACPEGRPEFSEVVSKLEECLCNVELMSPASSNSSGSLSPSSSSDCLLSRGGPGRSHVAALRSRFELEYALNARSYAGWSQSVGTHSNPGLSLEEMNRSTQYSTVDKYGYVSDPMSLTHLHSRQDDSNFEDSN
smiles,measurement,setting,value
CN(C)CCCN1CCc2c(sc3ncnc(Nc4ccc(N(C)C)c(NC(=O)c5ccco5)c4)c23)C1,Activity,[1],91%
same,inhibition at 0.5 µM,[2],7.15%
same,inhibition at 0.5 µM,[3],2.24%
same,inhibition at 1 µM,[4],1.07%
same,inhibition,[5],Dose-dependent effect
same,inhibition,[6],inactive
same,inhibition,[7],Active
same,inhibition,[8],Active
same,inhibition,[9],Active
same,inhibition,[10],Active
same,Activity,[11],Active
same,Activity,[12],Active
same,Activity,[13],Active
same,Activity,[14],Active
same,inhibition,[15],Active
same,inhibition,[16],Active
same,inhibition,[17],Active
